As usually defined, the Ki is a measure of affinity in units of concentration, obtained from inhibition or displacement. A word on the EC50: it is the concentration that produces a half-maximal response. Read a high EC50 as weaker potency. Broadly, the IC50 is the concentration at which inhibition is half-maximal.

For assay [1], the target named is D(3) dopamine receptor (Homo sapiens, UniProt P35462). In words: Tested for antagonist binding affinity by measuring displacement of [3H]spiperone from Human Dopamine receptor D3 expressed in CHO K-1 cells. The class given is cell-based. Background: Loss of bound radioactivity is the signal in a displacement assay; it reports binding, not function.
D(3) dopamine receptor (Homo sapiens, UniProt P35462), sequence (P35462 whole entry): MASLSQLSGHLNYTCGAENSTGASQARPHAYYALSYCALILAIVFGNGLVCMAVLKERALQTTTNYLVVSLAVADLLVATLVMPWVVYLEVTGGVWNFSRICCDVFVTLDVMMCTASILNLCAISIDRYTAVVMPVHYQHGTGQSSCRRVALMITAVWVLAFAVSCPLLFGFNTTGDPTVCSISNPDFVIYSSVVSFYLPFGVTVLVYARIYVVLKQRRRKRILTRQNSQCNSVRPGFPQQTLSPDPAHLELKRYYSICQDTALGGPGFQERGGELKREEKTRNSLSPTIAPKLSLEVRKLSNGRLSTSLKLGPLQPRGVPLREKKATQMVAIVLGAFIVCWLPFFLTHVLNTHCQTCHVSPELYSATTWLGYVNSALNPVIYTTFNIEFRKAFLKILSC
For assay [2], the target named is T1, D(2) dopamine receptor (Homo sapiens, UniProt P14416). In words: Tested for antagonist binding affinity by measuring displacement of [3H]spiperone from Human Dopamine receptor D2L expressed in CHO K-1 cells. The class given is cell-based. The gist of the method:
(§1)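 Displacement of antagonist radioligand [3H]spiperone from D2L or D4.2 receptors; Ki values are means of three separate experiments varying by no more than 25%.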

Assay [3] addresses Serotonin 2 (5-HT2) receptor (Rattus norvegicus, UniProt P30994+P08909+P14842). Put plainly: Tested for binding affinity by measuring displacement of [3H]ketanserin from rat serotonin 5-hydroxytryptamine 2 receptor in rat cortex. The gist of the method: (§2)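 Rat brain binding: hippocampal 5HT1A with [3H]8-OH-DPAT, cortical 5HT2 with [3H]ketanserin as radioligand; values means of three separate experiments, varying no more than 25%.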

Assay [4] concerns the target T2, D(4) dopamine receptor (Homo sapiens, UniProt P21917).
T2 sequence (P21917 whole entry): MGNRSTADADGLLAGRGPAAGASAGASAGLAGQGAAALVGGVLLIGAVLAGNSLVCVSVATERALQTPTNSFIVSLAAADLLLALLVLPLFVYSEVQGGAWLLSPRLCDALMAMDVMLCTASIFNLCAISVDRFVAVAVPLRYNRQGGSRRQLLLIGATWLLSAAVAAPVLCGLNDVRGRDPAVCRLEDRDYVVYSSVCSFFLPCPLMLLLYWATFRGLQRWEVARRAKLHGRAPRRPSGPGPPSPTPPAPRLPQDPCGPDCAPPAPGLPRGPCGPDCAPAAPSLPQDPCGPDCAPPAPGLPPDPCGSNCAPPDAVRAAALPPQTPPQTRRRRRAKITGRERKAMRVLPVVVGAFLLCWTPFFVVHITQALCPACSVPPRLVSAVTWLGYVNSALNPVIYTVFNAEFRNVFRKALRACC
In words: Tested for antagonist binding affinity by measuring displacement of [3H]spiperone from Human Dopamine receptor D4 expressed in CHO K-1 cells. The class given is cell-based. The gist of the method:
as §1

In assay [5] the target is T3, 5-hydroxytryptamine receptor 1A (Rattus norvegicus, UniProt P19327).
T3 sequence (P19327 whole entry): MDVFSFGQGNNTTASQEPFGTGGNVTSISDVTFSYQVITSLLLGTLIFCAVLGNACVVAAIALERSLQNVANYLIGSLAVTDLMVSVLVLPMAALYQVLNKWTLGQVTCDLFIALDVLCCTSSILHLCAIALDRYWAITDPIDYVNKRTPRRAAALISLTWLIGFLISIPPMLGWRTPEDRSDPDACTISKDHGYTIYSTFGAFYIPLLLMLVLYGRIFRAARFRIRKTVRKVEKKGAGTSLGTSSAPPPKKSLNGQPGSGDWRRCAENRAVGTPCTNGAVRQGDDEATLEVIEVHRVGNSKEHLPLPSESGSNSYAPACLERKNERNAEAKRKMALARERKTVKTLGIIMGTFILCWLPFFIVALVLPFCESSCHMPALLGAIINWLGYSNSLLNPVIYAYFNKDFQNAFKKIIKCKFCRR
In words: Tested for binding affinity by measuring displacement of [3H]8-OH-DPAT from rat serotonin 5-hydroxytryptamine 1A receptor in rat hippocampus. The class given is tissue-based. The essentials: as §2

The target in assay [6] is T1, D(2) dopamine receptor. Put plainly: Tested for agonist binding affinity by measuring displacement of [3H]NPA from Human Dopamine receptor D2L expressed in CHO K-1 cells. The class given is cell-based. The essentials: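 Agonist-state D2L affinity measured by displacement of [3H]NPA (N-propylnorapomorphine); Ki values are means of three separate experiments varying by no more than 25%.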

Assay [7] has as its target D(2) dopamine receptor (Rattus norvegicus, UniProt P61169). In words: Agonist activity by measuring the [3H]thymidine uptake against Dopamine receptor D2L from rat. The class given is functional.
Assay [8] deals with T1, D(2) dopamine receptor. Put plainly: Human Dopamine receptor D2L affinities to determine agonist activity, using [3H]N-0437 as radioligand. The class given is functional.
The target in assay [9] is T4, D(3) dopamine receptor (Rattus norvegicus, UniProt P19020). In words: Agonist activity by measuring the [3H]-thymidine uptake against Dopamine receptor D3 from rat. The class given is functional.
T4 sequence (P19020 whole entry): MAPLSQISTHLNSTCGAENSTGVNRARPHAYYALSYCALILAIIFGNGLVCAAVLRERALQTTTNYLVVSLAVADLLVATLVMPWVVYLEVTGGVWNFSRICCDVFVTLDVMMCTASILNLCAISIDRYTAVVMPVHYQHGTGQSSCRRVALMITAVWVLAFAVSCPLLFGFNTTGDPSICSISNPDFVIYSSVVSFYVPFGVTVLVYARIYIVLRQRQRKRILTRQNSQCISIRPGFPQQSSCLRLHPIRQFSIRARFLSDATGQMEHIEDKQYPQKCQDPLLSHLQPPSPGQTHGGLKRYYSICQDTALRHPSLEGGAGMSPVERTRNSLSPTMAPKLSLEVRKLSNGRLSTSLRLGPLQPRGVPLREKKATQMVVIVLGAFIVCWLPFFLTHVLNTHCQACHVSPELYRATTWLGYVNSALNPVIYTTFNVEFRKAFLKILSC
Assay [10] is filed under the species Rattus norvegicus. In words: Yawning after 30 min in reserpinized rats. The class given is functional. The essentials: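 Male Wistar rats (180-200 g) reserpinized with 10 mg/kg sc reserpine 18-24 h prior; drug dissolved in a few drops warmed 96% ethanol then saline, 1 mL/kg sc; yawns counted per rat over first 30 min post-injection, mean ± SEM.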
The species named for assay [11] is Rattus norvegicus. In words: Flat body posture after 30 min in 4 reserpinized rats. The class given is functional. The gist of the method: (§3)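 Male Wistar rats (180-200 g) given reserpine 10 mg/kg sc 18-24 h before; test drug in ethanol/saline, 1 mL/kg sc in neck after acclimation in single boxes; number of rats showing the behaviour during first 30 min after injection recorded; saline n=8.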

Assay [12] concerns the target T4, D(3) dopamine receptor. Put plainly: Agonist activity by measuring the [3H]thymidine uptake against Dopamine receptor D3 from rat. The class given is functional.
The species entered for assay [13] is Rattus norvegicus. Put plainly: Sniffing after 30 min in 4 reserpinized rats. The class given is functional. The gist of the method: as §3
Assay [14] addresses D(3) dopamine receptor (Rattus norvegicus) (UniProt P19020). Put plainly: (§4) Intrinsic activity (IA) by the mitogenesis assay. The class given is functional.
The species entered for assay [15] is Rattus norvegicus. In words: Lower lip retraction after 30 min in 4 reserpinized rats. The class given is functional. The essentials: as §3
For assay [16], the target named is T3, 5-hydroxytryptamine receptor 1A. In words: Tested for binding affinity by measuring displacement of [3H]8-OH-DPAT from rat serotonin 5-hydroxytryptamine 1A receptor in rat hippocampus; NA means Not Active. The class given is tissue-based. The gist of the method: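 Rat hippocampal 5HT1A receptors labelled with [3H]8-OH-DPAT; values are means of three separate experiments varying by no more than 25%.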

Assay [17] has as its target D(3) dopamine receptor (Rattus norvegicus) (UniProt P19020). In words: Antagonist activity by measuring the inhibition of quinpirole stimulated [3H]- thymidine uptake against Dopamine receptor D3; the compound is active. The settings on record: filed as antagonist. The class given is functional.
Assay [18] addresses T2, D(4) dopamine receptor. Put plainly: Tested for antagonist binding affinity by measuring displacement of [3H]-spiperone from Human Dopamine receptor D4 expressed in CHO K-1 cells. The class given is cell-based. The essentials:
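Antagonist-radioligand binding: displacement of [3H]spiperone from D4.2 dopamine receptors; Ki values means of three separate experiments, varying no more than 25%.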

Assay [19] addresses D(3) dopamine receptor (Rattus norvegicus) (UniProt P19020). Described as §4.

D(3) dopamine receptor (Rattus norvegicus), sequence (P19020 whole entry): as above
T1 sequence (P14416 whole entry): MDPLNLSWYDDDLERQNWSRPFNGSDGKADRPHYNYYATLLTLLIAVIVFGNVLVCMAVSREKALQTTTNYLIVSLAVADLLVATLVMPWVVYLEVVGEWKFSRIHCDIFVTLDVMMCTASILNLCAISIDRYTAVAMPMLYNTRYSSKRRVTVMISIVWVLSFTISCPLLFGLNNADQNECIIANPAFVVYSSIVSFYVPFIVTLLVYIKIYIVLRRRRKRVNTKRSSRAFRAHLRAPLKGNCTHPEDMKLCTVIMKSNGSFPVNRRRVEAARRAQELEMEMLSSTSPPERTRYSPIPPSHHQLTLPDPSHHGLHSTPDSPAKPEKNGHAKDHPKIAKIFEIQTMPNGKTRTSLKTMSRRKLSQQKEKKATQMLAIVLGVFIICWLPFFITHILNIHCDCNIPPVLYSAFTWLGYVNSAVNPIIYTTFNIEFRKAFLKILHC
D(2) dopamine receptor (Rattus norvegicus, UniProt P61169), sequence (P61169 whole entry): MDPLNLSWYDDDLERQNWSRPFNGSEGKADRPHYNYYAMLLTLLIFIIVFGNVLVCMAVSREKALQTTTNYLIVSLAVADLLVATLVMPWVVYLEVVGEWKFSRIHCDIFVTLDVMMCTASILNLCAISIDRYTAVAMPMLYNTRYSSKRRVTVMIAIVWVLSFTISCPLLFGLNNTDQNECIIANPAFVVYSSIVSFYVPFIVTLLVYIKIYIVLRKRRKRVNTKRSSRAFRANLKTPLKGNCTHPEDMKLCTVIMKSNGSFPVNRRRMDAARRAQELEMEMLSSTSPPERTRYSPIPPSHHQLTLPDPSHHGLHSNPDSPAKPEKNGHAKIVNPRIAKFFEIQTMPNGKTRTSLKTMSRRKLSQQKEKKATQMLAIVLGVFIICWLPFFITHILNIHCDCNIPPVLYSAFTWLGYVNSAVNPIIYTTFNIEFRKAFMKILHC

On to `CCCN1CCO[C@@H]2c3cc(O)ccc3OC[C@@H]21` (relative stereo), for which the Ki at D(3) dopamine receptor [1] and on D(2) dopamine receptor [2] was over 10000 nM each time.
With `CCCN1CCO[C@H]2c3cc(O)ccc3SC[C@@H]21`, the Ki is 3000 nM at D(3) dopamine receptor [1]; over 5000 nM in assay [3]; over 3300 nM at D(4) dopamine receptor [4]; over 1000 nM in assay [5]; 854 nM at D(2) dopamine receptor [6].
Take `CCCN1CCO[C@H]2c3cc(O)ccc3OC[C@@H]21`: the Ki at D(3) dopamine receptor [1] and on D(2) dopamine receptor [2] was over 10000 nM each time.
In the case of `CCCN1CCO[C@@H]2c3cc(O)ccc3OC[C@H]21` [listing 1 of 2 here], the Ki on D(3) dopamine receptor [1] was 1.4 nM; at D(4) dopamine receptor [4], 169 nM; in assay [5], 1670 nM; on D(2) dopamine receptor [2], 1180 nM; on D(2) dopamine receptor [8] it was 42 nM. Moreover, the EC50 at D(2) dopamine receptor [7] stood at 5.7 nM; at D(3) dopamine receptor [9] it was 0.36 nM.
Turning to `CCCN1CCO[C@@H]2c3cc(O)ccc3SC[C@H]21`, the Ya in the assay filed under Rattus norvegicus [10] was found to be 0. The same molecule had an FB in the assay listed under Rattus norvegicus [11] of 4. Also, the Ki at D(3) dopamine receptor [1] is 2.87 nM; in assay [3], over 5000 nM; on D(4) dopamine receptor [4], 17.6 nM; in [5], 30 nM; on D(2) dopamine receptor [6] it was 1.14 nM. The EC50 is 0.007 nM at D(3) dopamine receptor [12] and 0.013 nM at D(2) dopamine receptor [7]. For the same molecule, in the assay filed under Rattus norvegicus [13], the Sni came to 4. In [14], the Intrinsic activity turned out to be 45%. Also, the LL in the assay listed under Rattus norvegicus [15] came out at 3.
Turning to `CCCN1CCOC2c3cc(O)ccc3SCC21` (trans isomer), the Ki at D(3) dopamine receptor [1] is 1.56 nM; on D(4) dopamine receptor [4] it was 44.4 nM; at D(2) dopamine receptor [2], 533 nM.
In the case of `CCCN1CCO[C@@H]2c3cc(O)ccc3OC[C@H]21` (relative stereo), the Ki on D(3) dopamine receptor [1] was 78 nM; at D(2) dopamine receptor [2] it was over 10000 nM.
In the assay filed under Rattus norvegicus [10], `CCCN1CCO[C@@H]2c3cc(O)ccc3SC[C@@H]21` (relative stereo) gave a Ya of 11. This molecule also came in with an FB in the assay listed under Rattus norvegicus [11] of 0. For the same molecule, the Ki was 3.58 nM on D(3) dopamine receptor [1], 193 nM on D(4) dopamine receptor [4], “Not Active” in assay [16] and 74 nM on D(2) dopamine receptor [6]. For the same molecule, the EC50 at D(3) dopamine receptor [12] came to 36 nM; at D(2) dopamine receptor [7], 122 nM. Besides, the Sni in the assay filed under Rattus norvegicus [13] is recorded as 0. The molecule also showed an Intrinsic activity in [14] of 57%. Also, in the assay filed under Rattus norvegicus [15], the LL stood at 0. Also, the Activity result in assay [17] was “Antagonist”.
Consider `CCCN1CCOC2c3cc(O)ccc3[S+]([O-])CC21` (stereo unspecified), for which the Ki on D(3) dopamine receptor [1] is 29 nM; in assay [16], “Not Active”; at D(2) dopamine receptor [6], 197 nM. Also, the concentration for half-maximal inhibition (IC50) at D(4) dopamine receptor [18] was over 10000 nM.
Regarding `CCCN1CCO[C@@H]2c3cc(O)ccc3OC[C@H]21` [listing 2 of 2 here], the Intrinsic activity in assay [19] was found to be 54%. For the same molecule, the Activity entry in assay [17] is “Antagonist”.

(Values after ChEMBL document CHEMBL1133458, “Synthesis and pharmacological evaluation of thiopyran analogues of the dopamine D3 receptor-selective agonist (4aR,10bR)-(+)-trans-3,4,4a,10b-tetrahydro-4-n-propyl-2H,5H [1]b enzopyrano[4,3-b]-1,4-oxazin-9-ol (PD 128907)” (J Med Chem, 2000).)
